Molecular target: Cysteine protease falcipain-3 (Plasmodium falciparum, UniProt Q9NAW4)
Assay: Inhibition of Plasmodium falciparum falcipain 3 incubated with compound for 10 mins before addition of 25 uM Z-Leu-Arg-AMC substrate by fluorescence spectrophotometry
Method in brief: (§1)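 Run at 25 °C in 100 mM sodium acetate pH 6.0 with 5 mM DTT and 0.75% DMSO. Enzyme was preincubated 10 min with compound diluted from DMSO, then Z-Leu-Arg-AMC was added and fluorescence was read immediately. Eight inhibitor concentrations were made by fivefold serial dilution. IC50 was fitted to percent inhibition versus a no-inhibitor control against log concentration.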

Cysteine protease falcipain-3, sequence (Q9NAW4 1-492): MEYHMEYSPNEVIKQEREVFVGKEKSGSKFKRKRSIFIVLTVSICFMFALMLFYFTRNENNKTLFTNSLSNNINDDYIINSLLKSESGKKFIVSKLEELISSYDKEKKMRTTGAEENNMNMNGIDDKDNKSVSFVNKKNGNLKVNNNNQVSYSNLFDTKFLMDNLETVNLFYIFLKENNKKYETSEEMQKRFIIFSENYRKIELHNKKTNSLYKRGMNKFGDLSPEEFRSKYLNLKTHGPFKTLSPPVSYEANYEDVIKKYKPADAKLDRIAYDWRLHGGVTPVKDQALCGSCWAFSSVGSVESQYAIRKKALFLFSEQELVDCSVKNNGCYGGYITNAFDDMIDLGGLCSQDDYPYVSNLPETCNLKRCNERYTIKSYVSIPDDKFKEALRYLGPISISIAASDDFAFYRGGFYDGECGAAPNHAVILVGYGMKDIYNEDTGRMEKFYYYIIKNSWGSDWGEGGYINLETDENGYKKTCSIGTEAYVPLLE

Row | IC50 | SMILES
1 | > 50 µM | CC(C)CCNC(=O)[C@H](Cc1ccccc1)N=CC1C(=O)Nc2ccc(Cl)cc21 (stereo partly drawn) [(Z/E)-(S)-2-((5-chloro-2-oxoindolin-3-ylidene)methylamino)-N-isopentyl-3-phenylpropanamide]
2 | > 50 µM | CC(C)CCNC(=O)[C@H](CC(C)C)N=CC1C(=O)Nc2ccc(Cl)cc21 (stereo partly drawn) [(Z/E)-(S)-2-((5-chloro-2-oxoindolin-3-ylidene)methylamino)-N-isopentyl-4-methylpentanamide]
3 | > 50 µM | CC(C)CCNC(=O)[C@H](CCc1ccccc1)N=CC1C(=O)Nc2c(Cl)cccc21 (stereo partly drawn) [(Z/E)-(S)-2-((7-chloro-2-oxoindolin-3-ylidene)methylamino)-N-isopentyl-4-phenylbutanamide]
4 | > 50 µM | CC(C)CCNC(=O)[C@H](CCc1ccccc1)N=CC1C(=O)Nc2ccccc21 (stereo partly drawn) [(Z/E)-(S)-N-isopentyl-2-((2-oxoindolin-3-ylidene)methylamino)-4-phenylbutanamide]
5 | > 50 µM | CC(C)CCNC(=O)[C@H](CC(C)C)N=CC1C(=O)N(C)c2ccccc21 (stereo partly drawn) [(Z/E)-(S)-N-isopentyl-4-methyl-2-((1-methyl-2-oxoindolin-3-ylidene)methylamino)pentanamide]
6 | > 50 µM | CC(C)CCNC(=O)[C@H](CC(C)C)N=CC1C(=O)Nc2ccccc21 (stereo partly drawn) [(Z/E)-(S)-N-isopentyl-4-methyl-2-((2-oxoindolin-3-ylidene)methylamino)pentanamide]
7 | > 50 µM | CC(C)CCNC(=O)CN=CC1C(=O)Nc2ccccc21 (stereo not drawn) [(Z/E)-N-isopentyl-2-((2-oxoindolin-3-ylidene)methylamino)acetamide]

Molecular target: T1, Falcipain 2 (Plasmodium falciparum, UniProt Q9N6S8)
T1 sequence (Q9N6S8 whole entry): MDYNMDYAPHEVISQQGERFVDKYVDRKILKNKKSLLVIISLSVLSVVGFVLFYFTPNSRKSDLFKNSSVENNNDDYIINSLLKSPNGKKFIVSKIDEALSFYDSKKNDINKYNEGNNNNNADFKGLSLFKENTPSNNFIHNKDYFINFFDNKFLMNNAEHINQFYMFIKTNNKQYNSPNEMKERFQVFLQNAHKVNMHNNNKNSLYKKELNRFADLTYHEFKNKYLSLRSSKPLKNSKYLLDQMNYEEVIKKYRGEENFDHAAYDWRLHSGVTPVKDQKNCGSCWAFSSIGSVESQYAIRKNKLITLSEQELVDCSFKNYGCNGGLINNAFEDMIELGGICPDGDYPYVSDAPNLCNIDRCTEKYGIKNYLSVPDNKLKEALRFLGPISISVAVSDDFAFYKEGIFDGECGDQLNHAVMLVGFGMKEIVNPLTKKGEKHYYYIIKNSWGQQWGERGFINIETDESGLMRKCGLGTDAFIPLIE
Assay: Inhibition of Plasmodium falciparum falcipain 2 incubated with compound for 10 mins before addition of 25 uM Z-Leu-Arg-AMC substrate by fluorescence spectrophotometry
Method in brief: as §1

Row | IC50 | SMILES
8 | > 50 µM | O=C1Nc2ccccc2C1C=Nc1ccccc1 (stereo not drawn) [3-((phenylamino)methylene)indolin-2-one]
9 | > 50 µM | CN1C(=O)C(C=NCCCNc2ccnc3cc(Cl)ccc23)c2ccccc21 (stereo not drawn) [(Z/E)-3-((3-(7-chloroquinolin-4-ylamino)propylamino)methylene)-1-methylindolin-2-one]
10 | > 50 µM | O=C1Nc2ccccc2C1C=NCCCNc1ccnc2cc(Cl)ccc12 (stereo not drawn) [(Z/E)-3-((3-(7-chloroquinolin-4-ylamino)propylamino)methylene)indolin-2-one]
11 | > 50 µM | O=C1Nc2ccc(Cl)cc2C1C=NCCCNc1ccnc2cc(Cl)ccc12 (stereo not drawn) [(Z/E)-5-chloro-3-((3-(7-chloroquinolin-4-ylamino)propylamino)methylene)indolin-2-one]
12 | > 50 µM | O=C1Nc2cc(Cl)ccc2C1C=NCCCNc1ccnc2cc(Cl)ccc12 (stereo not drawn) [(Z/E)-6-chloro-3-((3-(7-chloroquinolin-4-ylamino)propylamino)methylene)indolin-2-one]
13 | > 50 µM | O=C1Nc2c(Cl)cccc2C1C=NCCCNc1ccnc2cc(Cl)ccc12 (stereo not drawn) [(Z/E)-7-chloro-3-((3-(7-chloroquinolin-4-ylamino)propylamino)methylene)indolin-2-one]
14 | > 50 µM | CC(C)CCNC(=O)[C@H](CC(C)C)N=CC1C(=O)N(C)c2ccccc21 (stereo partly drawn) [(Z/E)-(S)-N-isopentyl-4-methyl-2-((1-methyl-2-oxoindolin-3-ylidene)methylamino)pentanamide]
15 | > 50 µM | CC(C)CCNC(=O)[C@H](CC(C)C)N=CC1C(=O)Nc2ccccc21 (stereo partly drawn) [(Z/E)-(S)-N-isopentyl-4-methyl-2-((2-oxoindolin-3-ylidene)methylamino)pentanamide]
16 | > 50 µM | CCOC(=O)[C@H](Cc1ccccc1)N=CC1C(=O)Nc2ccccc21 (stereo partly drawn) [(Z/E)-(S)-ethyl 2-((2-oxoindolin-3-ylidene)methylamino)-3-phenylpropanoate]
17 | > 50 µM | CC(C)CCNC(=O)CN=CC1C(=O)Nc2ccccc21 (stereo not drawn) [(Z/E)-N-isopentyl-2-((2-oxoindolin-3-ylidene)methylamino)acetamide]
18 | > 50 µM | CCOC(=O)CN=CC1C(=O)Nc2ccccc21 (stereo not drawn) [(Z/E)-ethyl 2-((2-oxoindolin-3-ylidene)methylamino)acetate]
